Test results from ChEMBL document CHEMBL2062460, “Disubstituted thiourea derivatives and their activity on CNS: synthesis and biological evaluation” (Eur J Med Chem, 2012).
Active and inactive are the calls of the source. No cut-off for these calls is given here.

Key:
[1] = test system: Mus musculus; experiment: Antinociceptive activity in Albino Swiss mouse administered at doses equivalent to 0.025 to 0.1 ED50, ip in presence of naloxone; format: functional, organism-based
How it was run: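 Acetic acid (0.6%, i.p.) writhing test in male Albino Swiss mice, compound i.p. in 0.5% methylcellulose 60 min prior, with naloxone 5 mg/kg s.c.; writhes counted 10 min from 5 min post-acid; mean ± S.E.M., 8–10 mice per group.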

[2] = Cytotoxicity against human MRC5 cells after 96 hrs by MTT assay; format: cell-based
How it was run: (§1)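 Normal fibroblasts seeded at 1 × 10^5 cells/ml in specific media with 10% FCS and antibiotics; serial compound dilutions (100 mM DMSO stock); 96 h at 37 °C, 5% CO2; MTT read-out; 50% proliferation-reduction concentration by linear regression vs untreated controls; mean of three determinations.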

[3] = test system: Mus musculus; experiment: Reduction of body temperature in normothermic Albino Swiss mouse administered at doses equivalent to 0.1 ED50, ip measured in rectum by thermistor thermometer analysis; format: ADME, organism-based; conditions: in vivo
[4] = test system: SK-MEL-28; experiment: Cytotoxicity against human SK-MEL-28 cells after 96 hrs by MTT assay; format: functional; conditions: SK-MEL-28, 96 h
How it was run: (§2)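 Solid tumour lines were seeded at 1 × 10^5 cells/ml in line-specific media with 10% FCS and antibiotics. Serial dilutions from a 100 mM DMSO stock were added. After 96 h at 37 °C in 5% CO2, viability was read by MTT. The 50% growth-inhibiting concentration (µM) was obtained by linear regression versus untreated controls. Values are means of three independent determinations.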

[5] = test system: Staphylococcus epidermidis; experiment: Antibacterial activity against methicillin-resistant Staphylococcus epidermidis clinical isolate 343/09 after 18 hrs by twofold serial agar dilution technique; format: functional; conditions: clinical isolate 343/09, 18 h
How it was run: (§3)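 Clinical isolates came from patients in Warsaw Medical University Hospitals and were classed as methicillin-susceptible or -resistant. MIC was determined by twofold serial agar dilution on Mueller–Hinton II agar (CLSI), 3.125–400 µg/mL in agar, with compounds in methanol or DMSO. Inoculum was 10^4 CFU/mL and plates were read after 18 h at 35 °C.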

[6] = test system: CCRF-SB; experiment: Cytotoxicity against human CCRF-SB cells after 96 hrs by MTT assay; format: functional
How it was run: (§4)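 Haematological tumour lines were seeded at 1 × 10^5 cells/ml in RPMI-1640 with 10% FCS plus penicillin/streptomycin. Serial dilutions from a 100 mM DMSO stock were added. After 96 h at 37 °C in 5% CO2, viability was read by MTT. The 50% proliferation-inhibiting concentration (µM) was obtained by linear regression against untreated controls, which completed at least three rounds of multiplication. Values are means of three determinations.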

[7] = test system: Mus musculus; experiment: Toxicity in Albino Swiss mouse assessed as motor coordination administered at doses equivalent to 0.1 ED50, ip by chimney test; format: organism-based; conditions: in vivo
[8] = test system: Staphylococcus epidermidis; experiment: Antibacterial activity against methicillin-resistant Staphylococcus epidermidis clinical isolate 377/09 after 18 hrs by twofold serial agar dilution technique; format: functional; conditions: clinical isolate 377/09, 18 h; how it was run: as §3
[9] = test system: MCF7; experiment: Cytotoxicity against human MCF7 cells after 96 hrs by MTT assay; format: functional; conditions: MCF7, 96 h; how it was run: as §2
[10] = test system: Mus musculus; experiment: Anticonvulsant activity in Albino Swiss mouse assessed as protection against pentylenetetrazole-induced mortality administered at doses equivalent to 0.1 ED50, ip; format: functional, organism-based
[11] = test system: Human immunodeficiency virus 1; experiment: Antiviral activity against HIV1 infected in human MT4 cells assessed as virus-induced cytopathogenicity after 4 days by MTT assay; format: functional, organism-based; conditions: Human immunodeficiency virus 1, MT4, 96 h
[12] = test system: Staphylococcus epidermidis; experiment: Antibacterial activity against methicillin-resistant Staphylococcus epidermidis clinical isolate 318/08 after 18 hrs by twofold serial agar dilution technique; format: functional; conditions: clinical isolate 318/08, 18 h; how it was run: as §3
[13] = test system: DU-145; experiment: Cytotoxicity against human DU145 cells after 96 hrs by MTT assay; format: functional; conditions: DU-145, 96 h; how it was run: as §2
[14] = test system: Mus musculus; experiment: Reduction of 5-hydroxytryptophan-induced head twitch in Albino Swiss mouse administered at doses equivalent to 0.1 ED50, ip; format: functional, organism-based
[15] = test system: Staphylococcus epidermidis; experiment: Antibacterial activity against methicillin-resistant Staphylococcus epidermidis clinical isolate 340/09 after 18 hrs by twofold serial agar dilution technique; format: functional; conditions: clinical isolate 340/09, 18 h; how it was run: as §3
[16] = test system: Mus musculus; experiment: Toxicity in Albino Swiss mouse assessed as locomotor activity administered at doses equivalent to 0.1 ED50, ip measured after 1 hr for 30 mins; format: organism-based; conditions: in vivo
How it was run: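 Spontaneous locomotor activity of single male Albino Swiss mice in photoresistor actometers (two light beams), beam crossings recorded for 30 min, starting 60 min after i.p. compound in 0.5% methylcellulose.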

[17] = test system: Staphylococcus epidermidis; experiment: Antibacterial activity against methicillin-resistant Staphylococcus epidermidis clinical isolate 315/08 after 18 hrs by twofold serial agar dilution technique; format: functional; conditions: clinical isolate 315/08, 18 h; how it was run: as §3
[18] = test system: Mus musculus; experiment: Antinociceptive activity in Albino Swiss mouse administered at doses equivalent to 0.025 to 0.1 ED50, ip; format: functional, organism-based
[19] = test system: CCRF-CEM; experiment: Cytotoxicity against human CCRF-CEM cells after 96 hrs by MTT assay; format: functional; how it was run: as §4
[20] = test system: WIL2-NS; experiment: Cytotoxicity against human WIL2-NS cells after 96 hrs by MTT assay; format: functional; how it was run: as §4
[21] = test system: Mus musculus; experiment: Toxicity in Albino Swiss mouse assessed as effect on amphetamine-induced hyperactivity administered at doses equivalent to 0.1 ED50, ip; format: organism-based; conditions: in vivo
How it was run: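 Compound i.p. in 0.5% methylcellulose 60 min before test; amphetamine 5 mg/kg s.c. 30 min before test; single mice in photoresistor actometers, light-beam crossings counted for 30 min.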

[22] = test system: Staphylococcus epidermidis; experiment: Antibacterial activity against methicillin-resistant Staphylococcus epidermidis clinical isolate 311/08 after 18 hrs by twofold serial agar dilution technique; format: functional; conditions: clinical isolate 311/08, 18 h; how it was run: as §3
[23] = Cytotoxicity against human CRL7065 cells after 96 hrs by MTT assay; format: cell-based, CRL-7065; how it was run: as §1
[24] = test system: Staphylococcus epidermidis; experiment: Antibacterial activity against methicillin-resistant Staphylococcus epidermidis clinical isolate 342/09 after 18 hrs by twofold serial agar dilution technique; format: functional; conditions: clinical isolate 342/09, 18 h; how it was run: as §3
[25] = test system: Staphylococcus epidermidis; experiment: Antibacterial activity against methicillin-resistant Staphylococcus epidermidis clinical isolate 341/09 after 18 hrs by twofold serial agar dilution technique; format: functional; conditions: clinical isolate 341/09, 18 h; how it was run: as §3
[26] = test system: Mus musculus; experiment: Anticonvulsant activity in Albino Swiss mouse assessed as protection against pentylenetetrazole-induced severity of clonic or tonic seizures administered at doses equivalent to 0.1 ED50, ip; format: functional, organism-based
[27] = Cytotoxicity against human MT4 cells after 96 hrs by MTT assay; format: cell-based
[28] = test system: Staphylococcus epidermidis; experiment: Antibacterial activity against methicillin-resistant Staphylococcus epidermidis clinical isolate 317/08 after 18 hrs by twofold serial agar dilution technique; format: functional; conditions: clinical isolate 317/08, 18 h; how it was run: as §3
[29] = test system: Staphylococcus epidermidis; experiment: Antibacterial activity against methicillin-resistant Staphylococcus epidermidis clinical isolate 316/08 after 18 hrs by twofold serial agar dilution technique; format: functional; conditions: clinical isolate 316/08, 18 h; how it was run: as §3
[30] = test system: Mus musculus; experiment: Toxicity in Albino Swiss mouse assessed as motor coordination administered at doses equivalent to 0.1 ED50, ip by rota rod test; format: organism-based; conditions: in vivo
[31] = test system: HepG2; experiment: Cytotoxicity against human HepG2 cells after 96 hrs by MTT assay; format: functional; conditions: HepG2, 96 h; how it was run: as §2
[32] = test system: SK-MES-1; experiment: Cytotoxicity against human SKMES1 cells after 96 hrs by MTT assay; format: functional; conditions: SK-MES-1, 96 h; how it was run: as §2

SMILES: Nc1ncnn1/C(S)=N/Cc1ccccc1
- Activity [1]: inactive
- CC50 at 96 h [2]: 43 µM
- Activity [3]: Toxic
- CC50 [4]: 72 µM
- MIC [5]: > 400 µg/mL
- CC50 [6]: 42 µM
- Activity [7]: Non-toxic
- MIC [8]: > 400 µg/mL
- CC50 [9]: 49 µM
- Activity [10]: inactive
- EC50 [11]: > 7.4 µM
- MIC [12]: > 400 µg/mL
- CC50 [13]: 11 µM
- Activity [14]: Active
- MIC [15]: > 400 µg/mL
- Activity [16]: Non-toxic
- MIC [17]: > 400 µg/mL
- Activity [18]: Active
- CC50 [19]: 39 µM
- CC50 [20]: 52 µM
- Activity [21]: Non-toxic
- MIC [22]: > 400 µg/mL
- CC50 at 96 h [23]: 47 µM
- MIC [24]: > 400 µg/mL
- MIC [25]: > 400 µg/mL
- Activity [26]: inactive
- CC50 at 96 h [27]: 7.4 µM
- MIC [28]: > 400 µg/mL
- MIC [29]: > 400 µg/mL
- Activity [30]: Non-toxic
- CC50 [31]: 78 µM
- CC50 [32]: 85 µM
